# In the library only some 3.8% were active in any assay of this set; here they are far more common.
# KCNQ1 inh: inhibitors of human KCNQ1 channel, primary screen, cell-based, thallium flux, high-throughput. Potassium voltage-gated channel subfamily KQT member 1 (Homo sapiens), P51787. CHO-K1 KCNQ1, FluxOR thallium flux fluorescence; active compounds read high. B-score at 10 µM. 1.3% of 310,000 active. AID 2642, 2010;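 active = compounds whose thallium flux B-score, printed positive for inhibition, exceeds three library SD while starting fluorescence stays within three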;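 note: channel opened by potassium depolarization with thallium stimulus after 20 min compound exposure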
# KCNQ1 act: potentiators or activators of KCNQ1 channel, primary screen, cell-based, thallium flux, high-throughput; Potassium voltage-gated channel subfamily KQT member 1 (Homo sapiens), P51787; CHO-K1 KCNQ1, thallium flux FluxOR fluorescence; active compounds read high; B-score at 10 µM; 0.35% of 310,000 active; AID 2648, 2010;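 active = fluorescence ratio B-score, a plate-corrected score, at least three library SD, with initial intensity B-score within 5 SD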
#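 Assay system: CHO-K1 cells stably expressing KCNQ1. Medium: assay buffer for compound exposure, DMSO matched across wells. Timing: 37 °C overnight plating, 90-min dark dye load, 20-min compound pretreatment. Signal: kinetic FluxOR fluorescence, 10 s baseline plus 110 s post-stimulus.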
# Kir21 inh: inhibitors of mouse Kir2.1 inward-rectifier potassium channel; Inward rectifier potassium channel 2 (Mus musculus), P35561; HEK293-Kir2.1, FluxOR thallium flux fluorescence; active compounds read low; B-score at 10 µM; 0.85% of 310,000 active;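 active = fluorescence ratio B-score at or below minus 3 SD of library scores, with starting-brightness B-score within 2 SD, cut at about -4.2 in these data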;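 note: channel flux triggered by added potassium and thallium sulfate stimulus; B-score of peak minus minimum fluorescence over baseline after thallium stimulus; more negative B-score means stronger Kir2.1 block with less thallium influx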
# KCNK3 block: human KCNK3 channel inhibitors, primary screen, CHO cells, FluxOR thallium flux, B-score; AID 602410, 2012; 0.84% of 340,000 active; FluxOR fluorescence; active compounds read low; Potassium channel subfamily K member 3 (Homo sapiens), O14649; B-score at 10 µM;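 active = B-score under library mean minus 4 SD, starting fluorescence ratio at most library mean plus 5 SD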;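 note: more negative B-score means stronger inhibition of thallium flux through KCNK3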
# Target sequence (O14649 whole entry, looked up): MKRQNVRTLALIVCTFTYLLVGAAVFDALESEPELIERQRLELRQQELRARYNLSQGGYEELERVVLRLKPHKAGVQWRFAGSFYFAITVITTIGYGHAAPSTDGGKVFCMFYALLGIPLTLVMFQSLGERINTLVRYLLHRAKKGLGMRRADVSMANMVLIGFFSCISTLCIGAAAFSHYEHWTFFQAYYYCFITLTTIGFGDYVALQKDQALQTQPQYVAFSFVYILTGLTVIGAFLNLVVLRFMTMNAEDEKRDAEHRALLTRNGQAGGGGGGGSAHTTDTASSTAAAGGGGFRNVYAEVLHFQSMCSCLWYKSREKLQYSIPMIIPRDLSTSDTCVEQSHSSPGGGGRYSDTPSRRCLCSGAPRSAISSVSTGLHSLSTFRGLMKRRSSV
# hERG protect: hERG rescue from dofetilide block, primary screen, cell-based, CHO-hERG, FluxOR thallium flux, dofetilide IC70 | dofetilide IC70 present | activation (rescue from dofetilide block), less the hit threshold, % at 10 µM | Voltage-gated inwardly rectifying potassium channel KCNH2 (Homo sapiens), Q12809 | 0.51% of 310,000 active;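 active = activation above the mean of controls blocked by dofetilide plus 5 SD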;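 note: thallium influx through hERG after potassium depolarization seen as dye fluorescence rise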
# KCNK9 block: KCNK9 potassium channel inhibitors, primary screen, HEK293 cells, thallium flux; B-score at 10 µM; 1.2% of 310,000 active; FluxOR thallium flux fluorescence; active compounds read low; Potassium channel subfamily K member 9 (Homo sapiens), Q9NPC2;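 active = ratio B-score over 3 SD below the library mean, with starting fluorescence within 5 SD of its mean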;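 note: negative B-score means less thallium flux so channel inhibition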
# KCNK9 inh conf: KCNK9 potassium channel inhibitors, confirmation, HEK293 cells, thallium flux, duplicate; 43% of 4,900 active; inhibition, % at 10 µM; shares compounds with KCNK9 block; FluxOR thallium flux fluorescence;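 active = thallium signal inhibited by more than 5 SD of the compound-free buffer control wells, on both duplicate plates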
# Kir21 sel: mouse Kir2.1 channel inhibition, confirmation, selectivity assay for KCNK9 modulator project, cell-based, HEK293, thallium flux; Kir2.1 cells, FluxOR thallium flux fluorescence; 4% of 4,900 active; inhibition, % at 10 µM; shares compounds with KCNK9 block; AID 492993, 2010;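 active = thallium signal drop more than 5 SD beyond the mean of the no-compound control wells, seen in both duplicate plates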;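 note: signal is fluorescence rise after thallium addition divided by baseline fluorescence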
# HEK293 Tl ctr: thallium flux in non-induced HEK293 cells, confirmation, counter-screen for KCNK9 inhibitor project, cell-based, second counter screen, non-induced KCNK9-HEK293 | inhibition, % at 10 µM | AID 492997, 2010 | FluxOR thallium flux | 40% of 4,900 active | shares compounds with KCNK9 block;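 active = thallium signal drop beyond 5 SD of the untreated control mean, on both duplicate plates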
# Numbers stand for hits; i = inactive; nt = not tested or not shown.
SMILES,KCNQ1 inh,KCNQ1 act,Kir21 inh,KCNK3 block,hERG protect,KCNK9 block,KCNK9 inh conf,Kir21 sel,HEK293 Tl ctr
Cc1ccc(C(CNS(=O)(=O)c2cc(F)ccc2F)N2CCN(C)CC2)cc1 (centres undefined),i,i,i,i,i,i,nt,nt,nt
COC(=O)c1ccccc1S(=O)(=O)N1CCC(C(=O)OCC(=O)c2ccccc2OC)CC1,i,i,i,i,i,i,nt,nt,nt
COc1cccc(OCCOCCOc2ccc(C)cc2[N+](=O)[O-])c1,i,i,i,i,i,i,i,i,i
Cc1sc2nc(CSc3ccccc3)nc(N3CCN(C)CC3)c2c1C,i,i,-4.69,i,i,i,i,i,29.5%
CCOC(=O)c1c(-c2cccc([N+](=O)[O-])c2)csc1NC(=O)C1CC1,i,i,i,i,i,-8.3,24%,i,24%
COc1ccc(-c2nc(-c3ccccc3)c(-c3cccs3)[nH]2)cc1OC,i,i,i,i,i,i,nt,nt,nt
Cc1ccc(N2C(=O)c3ccccc3NC2c2ccccc2O)cc1 (centres undefined),i,i,i,i,i,i,nt,nt,nt
Cn1cnc([N+](=O)[O-])c1N=C(N)N,i,i,i,i,i,i,nt,nt,nt
COc1ccc(N(C(=O)/C=C/c2ccccc2)C2=CC3CCC(C2)N3C)cc1 (centres undefined),i,i,i,i,i,i,nt,nt,nt
Cc1ccc(S(=O)(=O)NCc2csc(-c3cccs3)n2)cc1,i,i,i,i,i,i,nt,nt,nt
COc1c(C)cc(C(=O)C2CCCN(C(=O)c3ccc4[nH]ccc4c3)C2)cc1C (centres undefined),i,i,i,i,i,i,i,i,i
Cc1cc(C)c(C)c(S(=O)(=O)NCc2ccc(C(=O)N3CCCCC3)cc2)c1C,i,i,i,i,i,i,nt,nt,nt
CC(C)CC(=O)C1CCCN(C(=O)c2ccc3oc(Cc4ccccc4)nc3c2)C1 (centres undefined),i,i,i,i,i,i,i,i,i
CC1=NN(c2ccccc2)C(=O)/C1=C/c1ccc(-c2ccc(C)c(C(=O)O)c2)o1,i,i,i,i,16,i,i,i,i
CN1CCN(C(=O)c2cc(=O)c3cc(Cl)cc(Cl)c3o2)CC1,i,i,i,i,i,i,nt,nt,nt
CCOc1ccc(S(=O)(=O)N(CC(=O)NCc2cccnc2)c2ccc(F)cc2)cc1,i,i,i,i,i,i,nt,nt,nt
COc1cccc(CNC(=O)C2CCC(=O)N(C3CC3)C2)c1OC (centres undefined),i,i,i,i,i,i,nt,nt,nt
O=C(NCc1ccco1)N1c2ccccc2Sc2ccccc21,i,i,i,i,i,i,i,i,i
COc1ccc(-n2c(C)cc(C(=O)CN3C(=O)c4ccccc4C3=O)c2C)cc1,i,i,i,i,i,i,nt,nt,nt
COc1ccc(C2CC(=O)C=C(NC3CCCC3)C2)cc1 (centres undefined),i,i,i,i,i,i,nt,nt,nt
COc1ccc(/C(O)=C2/C(=O)C(=O)N(c3ccccn3)C2c2ccc(F)cc2)cc1 (centres undefined),i,i,i,i,i,i,nt,nt,nt
O=C(NC1CCCCC1)C1CC(=O)N(CCc2ccc(F)cc2)C1 (centres undefined),i,i,i,i,i,i,nt,nt,nt
CCOC(=O)c1cccc(NC(=O)CSc2nnc(C)n2CC2CCCO2)c1 (centres undefined),i,i,i,i,i,i,nt,nt,nt
O=C(Nn1c(SCc2ccc(F)cc2)nc2ccsc2c1=O)c1ccccc1,i,i,i,i,i,-11,74%,i,46%
O=C(Nc1ccc(F)cc1)N(Cc1cccs1)Cc1cc2cc3c(cc2[nH]c1=O)OCO3,i,i,i,i,i,-10.8,i,i,42.5%
SMILES,KCNQ1 inh,KCNQ1 act,Kir21 inh,KCNK3 block,hERG protect,KCNK9 block,KCNK9 inh conf,Kir21 sel,HEK293 Tl ctr
COCCCNCCOc1ccccc1-c1ccccc1,i,i,i,i,i,i,nt,nt,nt
Cc1ccc(Oc2nnc(-c3ccc(C)cc3)c3ccccc23)cc1,i,i,i,i,i,i,nt,nt,nt
O=c1c2ccccc2nc(SCc2cccc(F)c2)n1Cc1ccco1,i,i,i,i,i,-16,55%,i,54%
CC1CCC(C(C)C)C(=O)/C1=C/c1ccc(N)cc1 (centres undefined),i,i,i,i,i,i,nt,nt,nt
CCc1ccc(-c2csc(NC(=O)C3=NN(c4ccccc4)C(=O)CC3)n2)cc1,i,i,i,i,i,i,i,i,i
CC(/C=N/NC(=O)CSc1ccccn1)=C\c1ccc(C(C)C)cc1,i,i,i,i,i,-13,59%,i,37%
O=C(OC(c1ccccc1)c1nccc2ccccc12)c1cccc([N+](=O)[O-])c1 (centres undefined),7,i,i,i,i,-13,40.0%,i,47.5%
O=C(Nc1cscc1S(=O)(=O)c1ccccc1)c1ccccc1Cl,i,i,i,i,i,-8.6,41%,i,34%
Cc1ccc(C(=O)NCCCN2CCOCC2)c(Cl)c1,i,i,i,i,i,i,nt,nt,nt
CCCCC(=O)Nc1cccc(-c2cn3ccsc3n2)c1,i,i,i,i,i,i,nt,nt,nt
Cc1ccccc1CN1CCN(c2nc3ccccc3s2)CC1,i,i,i,i,i,i,i,i,34.0%
COc1cc(C#N)c(N=C(SCC#N)N2CCOCC2)cc1OC,i,i,i,i,i,i,nt,nt,nt
COc1cc(-c2nc(-c3ccccc3)c(-c3cc([N+](=O)[O-])ccc3C)[nH]2)cc(OC)c1OC,9,i,i,-11,i,-14,60%,i,24%
O=[N+]([O-])c1cc(S(=O)(=O)C(F)(F)F)ccc1N1CCN(c2ccccc2)CC1,i,i,i,i,i,-8.3,i,i,35.0%
Clc1ccc(Cn2nc(-c3ccccc3)nc2-c2ccccc2)cc1,i,i,i,i,i,-12,58%,i,54%
